Measurements: publication PMC9790683 (Birth Defects Research, 2022)
Values joined by “and” are separate entries in the source; they are usually repeats but may differ in a detail not shown here. Equal values may be shown once. Read-outs that look alike come from different tables or passages of the source.

Experiments:
[1] = IVIVE, rat EAD with one‐compartment PPK model; settings: oral; for EAD using PPK model, using nominal dTP Conc.: Css = dTP; for EAD using PPK model, using free medium Conc.: Css = free medium dTP
Method in brief: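 Rat one-compartment population PK model assuming 100% absorption. Total clearance was hepatic plus renal (passive glomerular filtration), with inputs of plasma unbound fraction and hepatocyte Clint (predicted or experimental). Monte Carlo simulation of 10,000 individuals gave the upper 95th percentile steady-state plasma concentration. EAD was the dose giving total Css equal to the nominal dTP or Armitage-model free medium concentration.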

[2] = IVIVE, rat EAD with httk.PBTK model; settings: oral; for EAD using Httk.PBTK model, using nominal dTP Conc.: Cmax = dTP; for EAD using Httk.PBTK model, using free medium Conc.: Cmax = free medium dTP
Method in brief: (§1)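 Reverse dosimetry used the generic PBTK model from httk R package v1.8.1: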

[3] = tested on: human iPS cells (HYR0103, ATCC ACS‐1007); assay: devTOX quickPredict; type: cell-based; settings: threshold 0.85, 48 hours; for TP: cell viability; for dTP: o/c ratio
Method in brief: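 Human iPS cells exposed across a concentration range. Ornithine and cystine abundance measured, and ornithine/cystine ratio calculated at each concentration. dTP is the concentration, interpolated from the ratio response curve, where the ratio drops below a predefined developmental-toxicity threshold set from pharmaceuticals of known human teratogenicity. TP is the concentration where viability falls below the same threshold. Nominal values converted to free-medium concentration by mass-balance model.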

rat dams and fetuses = settings: cited from earlier work; for Developmental toxicity LEL: rat, oral repeat dosing, maternal and fetal LELs combined, ref Table 2 sources
[4] = IVIVE, human EAD with GastroPlus pregnancy PBPK model; settings: for EAD, GP.pregancy model, Maternal plasma Cmax, free medium concentration / EAD, GP.pregancy model, Maternal plasma Cmax, nominal dTP: human pregnancy, 12 weeks gestation
[5] = EAD by linear extrapolation of clinical dose‐Cmax data; settings: human, linear extrapolation of clinical dose‐Cmax data from PharmaPendium
Method in brief: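 Clinical dose–plasma Cmax data for the reference teratogen were taken from PharmaPendium. Dose giving Cmax equal to the in vitro dTP concentration was found by linear extrapolation. dTP is the interpolated concentration where the ornithine/cystine ratio curve in the human iPS cell devTOX qP assay falls below the predefined threshold.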

[6] = cited from earlier work; for Range of all human OEDs reported: across all in vitro assays (OEDall); for Range of all human OEDs reported / Range of human OEDs estimated from most sensitive endpoints: ref OECD, 2020; for Range of human OEDs estimated from most sensitive endpoints: most sensitive endpoint in each in vitro model (OEDnarrow)
[7] = IVIVE, human EAD with httk.PBTK model; settings: oral
Method in brief: as §1

[8] = Sprague–Dawley, corn oil gavage, GD 6–15, ref Narotsky et al., 1994
[9] = from CALUX Min EC10 cell-total, ref OECD 2020
[10] = from UKN1 HDAC inhibition EC10, ref OECD 2020
[11] = from ZET pericardial and/or yolk oedema Total embryo EC10, ref OECD 2020
[12] = from mEST HDAC inhibition, day 10 EC10, ref OECD 2020
[13] = Wistar, drinking water, GD 6–19, ref Pennanen et al. (1992)

SMILES	EAD using PPK model, using nominal dTP Conc. [1]	EAD using PPK model, using free medium Conc. [1]	EAD using Httk.PBTK model, using nominal dTP Conc. [2] [mg/kg/day]	EAD using Httk.PBTK model, using free medium Conc. [2] [mg/kg/day]	TP [3]	dTP [3]	Developmental toxicity LEL (rat dams and fetuses)	EAD, GP.pregancy model, Maternal plasma Cmax, free medium concentration [4] [mg/kg/day]	EAD, GP.pregancy model, Maternal plasma Cmax, nominal dTP [4] [mg/kg/day]	Range of all human OEDs reported [6]	Human OED_max fu model [6, 9] [mg/kg]	Human OED_max fu model [6, 10] [mg/kg]	Human OED_max fu model [6, 11] [mg/kg]	Human OED_max fu model [6, 12] [mg/kg]	Range of human OEDs estimated from most sensitive endpoints [6]	EAD, Httk.PBTK model, free medium concentration [7] [mg/kg/day]	EAD, Httk.PBTK model, nominal dTP [7] [mg/kg/day]	further results
C=CCCC(=O)O [PA, 4‐Pentenoic acid]	947.1 mg/kg/day	931.1 mg/kg/day	147.7	145.2	719 µM	913 µM	50 to 75 mg/kg/day											LEL: Fetal toxicity (rat dams and fetuses; [8]): 50 mg/kg/day
CCCC(CCC)C(=O)O [VPA, Valproic acid, reference compound]	33.3 mg/kg/day	14.3 mg/kg/day	13.5	5.8	318 µM	236 µM	200 mg/kg/day and 200 to 400 mg/kg/day	2.7	6.4	0.11–51.9	3.2	3	2.8	2	0.11–3.2	4.5	10.4	range of EADs derived from the in vitro dTP concentration ([4]; human, across all models, nominal and free): 2.7 to 24.4 mg/kg/day; EAD based on Clinical PK data [5]: 4.6 mg/kg/day; LEL: Fetal toxicity (rat dams and fetuses; Sprague–Dawley, GD 8–17, dose range 0–800, ref Binkerd et al., 1988): 200 mg/kg/day; LEL: Fetal toxicity (rat dams and fetuses; [8]): 200 mg/kg/day; LEL: Maternal toxicity (rat dams and fetuses; [8]): 400 mg/kg/day
CCCC(C)(C)C(=O)O [DMPA, 2,2‐Dimethylpentanoic acid]	936.6 mg/kg/day	505.8 mg/kg/day	388.3	209.7	1,745 μM	784 µM												
CCCCC(C)C(=O)O (stereo not shown) [MHA, 2‐Methylhexanoic acid]	924.3 mg/kg/day	573.1 mg/kg/day	331.4	205.5	1,631 μM	976 µM		36.5	59.12	2.3–928.4	2.3	254.8	55.1	286.3	2.3–286.3	176.0	285.5	
CCCCCC(CCC)C(=O)O (stereo not shown) [PHA, 2‐Propylheptanoic acid]	27.5 mg/kg/day	6.3 mg/kg/day	39.5	9.1	425 µM	546 µM												
CCCCC(CC)C(=O)O (stereo not shown) [EHA, 2‐Ethylhexanoic acid]	95.3 mg/kg/day	45.5 mg/kg/day	77.3	36.9	390 µM	399 µM	100 to 600 mg/kg/day	6.7	14.1	0.74–901.3						22.4	47.0	Human OED_max fu model ([6]; human): 4.8 mg/kg; LEL: Fetal toxicity (rat dams and fetuses; [13]): 100 mg/kg/day; LEL: Maternal toxicity (rat dams and fetuses; [13]): 600 mg/kg/day
CCCC(C)C(=O)O (stereo not shown) [MPA, 2‐Methylpentanoic acid]	2,957.1 mg/kg/day	2,407.2 mg/kg/day	574.2	467.4		1,248 μM	188 mg/kg/day	135.8	166.9	35.2–1,353.3	37.3	186.6	84.5	261.1	37.3–261.1	440.6	541.2	LEL: Maternal toxicity (rat dams and fetuses; [8]): 188 mg/kg/day
C=CCC(CCC)C(=O)O (stereo not shown) [4‐ene‐VPA, 2‐Propyl‐4‐pentenoic acid]	119.6 mg/kg/day	95.7 mg/kg/day	77.1	61.7	636 µM	611 µM												
CCCCCC(=O)O [HA, Hexanoic acid]	2,921.8 mg/kg/day	2,308.2 mg/kg/day	652.7	515.6	1,022 μM	838 µM												
CCC(CC)C(=O)O [EBA, 2‐Ethylbutyric acid]	2,708.3 mg/kg/day	2,260.4 mg/kg/day	517.4	431.8		1,071 μM	150 mg/kg/day	127.8	153.2	34.4–826.6	35.8	161.4	53.3	357.8	35.8–357.8	404.5	484.7	
